Experimental data as given in ChEMBL document CHEMBL1122960, “Acyclic analogues of 2'-deoxynucleosides related to 9-[(1,3-dihydroxy-2-propoxy)methyl]guanine as potential antiviral agents” (1985).

What was measured:
Format in all cases: functional
Vero = assay: Antiviral activity was determined in plaque reduction assay in vero cells against HSV-1 F strain; settings: Chlorocebus sabaeus, read-out: ID50 (the source's name)
In short: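 Vero cells were infected with HSV-1 (F strain) and then treated with the nucleoside analogue. ID50 is the dose giving a 50% reduction in plaque number relative to untreated controls.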

Mus musculus [1] = assay: Effect of oral treatment on HSV-2 encephalitis infection in mice and survivors/total was reported at a dose 10 mg/kg; 4/20
In short: (§1)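 Female Swiss-Webster mice, about 20 g, were infected intraperitoneally with 5 × 10⁴ PFU HSV-2 (strain G), roughly ten LD50. Drug was given orally once daily for 4 days, beginning 24 h after infection, with a placebo group included. Read-outs were survivors/total and mean survival time in days.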

Mus musculus [2] = assay: Effect of oral treatment on HSV-2 encephalitis infection in mice and mean survival time was reported at a dose 10 mg/kg; in short: as §1
Mus musculus [3] = assay: Effect of oral treatment on HSV-2 encephalitis infection in mice and survivors/total was reported at a dose 20 mg/kg; 5/20; in short: as §1
Mus musculus [4] = assay: Effect of oral treatment on HSV-2 encephalitis infection in mice and mean survival time was reported at a dose 40 mg/kg; in short: as §1
Mus musculus [5] = assay: Effect of oral treatment on HSV-2 encephalitis infection in mice and mean survival time was reported at a dose 20 mg/kg; in short: as §1
Mus musculus [6] = assay: Effect of oral treatment on HSV-2 encephalitis infection in mice and survivors/total was reported at a dose 40 mg/kg; 7/20; in short: as §1
Mus musculus [7] = assay: Effect of oral treatment on HSV-2 encephalitis infection in mice and mean survival time was reported at a dose 5 mg/kg; in short: as §1
Mus musculus [8] = assay: Effect of oral treatment on HSV-2 encephalitis infection in mice and survivors/total was reported at a dose 5 mg/kg; 8/20; in short: as §1
Mus musculus [9] = assay: Effect of oral treatment on HSV-2 encephalitis infection in mice and survivors/total was reported at a dose 20 mg/kg; 8/20; in short: as §1
Mus musculus [10] = assay: Effect of oral treatment on HSV-2 encephalitis infection in mice and survivors/total was reported at a dose 10 mg/kg; 5/20; in short: as §1

SMILES | IC50 (Vero) [µM] | other results
Nc1ncnc2c1ncn2COC(CO)CO | > 100 | –
Nc1nc(S)c2ncn(COC(CO)CO)c2n1 | 9 | –
Nc1nc(N)c2ncn(COC(CO)CO)c2n1 | 3.3 | Survival (Mus musculus [1]): 4; Survival time (Mus musculus [2]): 10.8 days; Survival (Mus musculus [3]): 5; Survival time (Mus musculus [4]): 11.5 days; Survival time (Mus musculus [5]): 10.9 days; Survival (Mus musculus [6]): 7
Nc1nc(=O)n(COC(CO)CO)cc1F | > 100 | –
Nc1ncc2ncn(COC(CO)CO)c2n1 | 16 | –
O=c1[nH]c(=O)n(COC(CO)CO)cc1F | > 100 | –
Cc1cn(COC(CO)CO)c(=O)[nH]c1=O | > 100 | –
Nc1ccn(COC(CO)CO)c(=O)n1 | > 100 | –
O=c1[nH]c(=O)n(COC(CO)CO)cc1Br | > 100 | –
O=c1ccn(COC(CO)CO)c(=O)[nH]1 | > 100 | –
Nc1nc(=O)ccn1COC(CO)CO | > 100 | –
Nc1nc2c(ncn2COCCO)c(=O)[nH]1 [ACYCLOVIR] | 0.5 | –
Nc1nc2c(ncn2COC(CO)CO)c(=O)[nH]1 [GANCICLOVIR] | 0.2 | Survival time (Mus musculus [7]): 9.9 days; Survival (Mus musculus [8]): 8; Survival time (Mus musculus [2]): 10.9 days; Survival time (Mus musculus [5]): 13.8 days; Survival (Mus musculus [9]): 8; Survival (Mus musculus [10]): 5
